Results on 42 molecules are retold here after ChEMBL document CHEMBL4190318 (Eur J Med Chem, 2017).

The source made the active and inactive calls. The calls are words filed in the database; no cut-off is given here.

Usually IC50 stands for the concentration that gives 50% inhibition. Low values mean inhibition by little substance, high ones a need for much substance. As a reminder, the Km is the concentration of substrate that gives half-maximal velocity. In general, Vmax refers to the rate approached at saturating substrate.

Series [1] addresses T1, N-acylethanolamine-hydrolyzing acid amidase (Rattus norvegicus, UniProt Q5KTC7).
T1 sequence (Q5KTC7 whole entry): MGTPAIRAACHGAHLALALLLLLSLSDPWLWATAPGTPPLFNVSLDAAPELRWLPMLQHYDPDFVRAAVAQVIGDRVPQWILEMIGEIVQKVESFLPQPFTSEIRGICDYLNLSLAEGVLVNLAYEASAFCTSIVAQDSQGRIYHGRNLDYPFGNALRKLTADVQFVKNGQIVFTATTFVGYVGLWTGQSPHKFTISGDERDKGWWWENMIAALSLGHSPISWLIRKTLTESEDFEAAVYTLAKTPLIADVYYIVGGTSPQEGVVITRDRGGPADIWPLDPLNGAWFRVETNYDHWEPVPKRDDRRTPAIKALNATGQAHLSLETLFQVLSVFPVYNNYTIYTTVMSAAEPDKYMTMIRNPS
In words: Inhibition of rat NAAA expressed in HEK293 cells using heptadecenoylethanolamide as substrate after 30 mins by HPLC-MS/MS analysis. The essentials:
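Rat NAAA activity measured against heptadecenoylethanolamide (C17:1 FAE) substrate, with hydrolysis products quantified by LC-MS. IC50 derived by nonlinear regression of concentration-response curves. Runs done in triplicate (n = 3); mean ± SD of three independent experiments.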

The target of series [2] is N-acylethanolamine acid amidase (Rattus norvegicus). Description: Inhibition of rat N-acylethanolamine acid amidase expressed in HEK293 cells using heptadecenoylethanolamide as substrate after 30 mins by LC-MS analysis.
The target of series [3] is T2, Acid ceramidase (Rattus norvegicus) (UniProt Q6P7S1).
T2 sequence (whole entry): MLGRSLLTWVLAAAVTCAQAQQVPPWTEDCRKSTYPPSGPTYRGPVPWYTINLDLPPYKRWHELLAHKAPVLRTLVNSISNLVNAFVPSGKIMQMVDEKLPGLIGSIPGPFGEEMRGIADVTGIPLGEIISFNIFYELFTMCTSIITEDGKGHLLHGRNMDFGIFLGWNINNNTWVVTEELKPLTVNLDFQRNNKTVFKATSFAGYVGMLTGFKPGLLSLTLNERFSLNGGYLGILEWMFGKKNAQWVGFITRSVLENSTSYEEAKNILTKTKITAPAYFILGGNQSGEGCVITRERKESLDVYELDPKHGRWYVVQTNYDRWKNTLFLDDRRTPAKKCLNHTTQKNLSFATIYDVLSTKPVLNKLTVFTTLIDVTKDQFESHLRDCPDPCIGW
Description: Inhibition of rat acid ceramidase expressed in HEK293 cells assessed as remaining activity at 20 uM using N-lauroylceramide as substrate after 30 mins by LC-MS analysis (reference value: 100 +/- 21.4 %). The class given is cell-based.

Series [4] has as its target T3, N-acylethanolamine-hydrolyzing acid amidase (Rattus norvegicus) (UniProt Q5KTC7).
T3 sequence (whole entry): T1 sequence (Q5KTC7 whole entry)
In words: Inhibition of rat NAAA expressed in HEK293 cells at 50 to 250 nM using heptadecenoylethanolamide as substrate after 30 mins in presence of covalent beta-lactone NAAA inhibitor ARN077 by Yonetani-Theorell plot analysis.

Series [5] addresses T3, N-acylethanolamine-hydrolyzing acid amidase (Rattus norvegicus). In words: Reversible inhibition of rat NAAA expressed in HEK293 cells at 10 fold IC50 preincubated for 10 mins followed by 100 fold dilution using heptadecenoylethanolamide as substrate by HPLC-MS/MS analysis. The class given is cell-based.
Series [6] shares this target. In words: Inhibition of rat NAAA expressed in HEK293 cells at 50 to 250 nM using heptadecenoylethanolamide as substrate after 30 mins in presence of non-covalent competitive NAAA inhibitor E8 by Yonetani-Theorell plot analysis. Type of series: cell-based.
Compound in series [7]: O=C(CCCCCc1cccc(Cl)c1)N1CCOC1=O
Description: (§1) Inhibition of rat NAAA expressed in HEK293 cells assessed as Km for substrate in presence of varying concentration of heptadecenoylethanolamide substrate after 30 mins by Michaelis-Menten plot analysis (reference value: 1395 +/- 260 microM). The class given is cell-based.

Compound in series [8]: O=C(CCCCCc1ccc(Cl)cc1)N1CCOC1=O
The description is as §1. Type of series: cell-based.

Compound in series [9]: O=C(CCCCCc1cccc(Cl)c1)N1CCOC1=O
Description: (§2) Inhibition of rat NAAA expressed in HEK293 cells assessed as enzyme Vmax per mg protein in presence of varying concentration of heptadecenoylethanolamide substrate after 30 mins by Michaelis-Menten plot analysis (reference value: 9383 +/- 937 nmol/min). The class given is cell-based.

Compound in series [10]: O=C(CCCCCc1ccc(Cl)cc1)N1CCOC1=O
Described as §2. Type of series: cell-based.

With `Nc1cccc(CCCCCC(=O)N2CCOC2=O)c1`, in [1], the 50% inhibitory concentration (IC50) is above 20 µM.

With `O=C1OCCN1C(=O)c1ccc(OC2CCCC2)cc1`, half-maximal inhibition in series [1] (IC50) was put at 0.12 µM.

In [1], `CCCCOc1ccc(C(=O)N2CCOC2=O)cc1` had an IC50 of 1.34 µM.

As for `O=C(CCCCCc1ccccc1)N1CCOC1=O`, in series [2], the half-maximal inhibitory concentration (IC50) came to 0.27 µM. In addition, in [3], the Activity worked out at 90.6%.

`O=C(O)c1ccc(CCCCCC(=O)N2CCOC2=O)cc1` had a concentration for half-maximal inhibition (IC50) in [1] above 20 µM.

On to `O=C(CCCCCc1ccc(I)cc1)N1CCOC1=O`, for which, in series [1], the IC50 was above 20 µM.

Turning to `O=C(CCCCCc1ccccc1Cl)N1CCOC1=O`, the IC50 in series [1] was above 20 µM.

`O=C1OCCN1C(=O)c1ccc(Oc2cccc(Cl)c2)cc1`: half-maximal inhibition in series [1] (IC50) was put at 7.74 µM.

In [1], `Nc1ccc(CCCCCC(=O)N2CCOC2=O)cc1` gave a half-inhibitory concentration (IC50) of 15.7 µM.

For `O=C(CCCCCc1ccc(C(F)(F)F)cc1)N1CCOC1=O`, the IC50 in [1] turned out to be 1.04 µM.

On to `O=C(CCCCCc1cccc(Br)c1)N1CCOC1=O`, for which the IC50 in [1] is 0.43 µM.

In the case of `COc1ccc(CCCCCC(=O)N2CCOC2=O)cc1`, the IC50 in series [1] is above 20 µM.

Take `O=C1OCCN1C(=O)c1ccc(OC2CCCCC2)cc1`: the half-inhibitory concentration (IC50) in [1] and in series [2] was 0.092 µM each time. Further, the Activity in [3] stood at 81.7%.

With `O=C1OCCN1C(=O)c1ccc(OC2CCC(O)CC2)cc1` (stereo unspecified), it took 0.21 µM to reach half-maximal inhibition in series [1] (IC50).

`CSc1ccc(CCCCCC(=O)N2CCOC2=O)cc1` gave an IC50 in series [1] above 20 µM.

Regarding `O=C(CCCCCc1ccc(O)cc1)N1CCOC1=O`, in series [3], the Activity was found to be 95.1%.

With `O=C(CCCCCc1cccc(Cl)c1)N1CCOC1=O`, the inhibition entry in [4], in [5] and in series [6] was “Active” in each case. In addition, the Activity in [3] was 85.3%.

`O=C(CCCCCc1cccc(CO)c1)N1CCOC1=O` yielded a concentration for half-maximal inhibition (IC50) in series [1] above 20 µM.

In series [1], `O=C(CCCCCc1ccccc1O)N1CCOC1=O` returned a half-maximal inhibitory concentration (IC50) above 20 µM.

In turn, `Cc1cccc(Oc2ccc(C(=O)N3CCOC3=O)cc2)c1` came in with an IC50 in [1] of 5.21 µM.

Regarding `Cc1ccc(CCCCCC(=O)N2CCOC2=O)cc1C`, the IC50 in series [1] is above 20 µM.

Turning to `CSc1cccc(CCCCCC(=O)N2CCOC2=O)c1`, in series [1], the midpoint of inhibition, the IC50, lay at 12.8 µM.

Molecule `Cc1ccccc1CCCCCC(=O)N1CCOC1=O` showed a half-inhibitory concentration (IC50) in [1] above 20 µM.

As for `CCCCCCOc1ccc(C(=O)N2CCOC2=O)cc1`, inhibition in series [1] was half-maximal at 0.64 µM (IC50).

Regarding `O=C1OCCN1C(=O)c1ccc(Oc2ccc(O)cc2)cc1`, the 50% inhibitory concentration (IC50) in series [1] was above 20 µM.

On to `O=C(O)c1cccc(CCCCCC(=O)N2CCOC2=O)c1`, for which the concentration for half-maximal inhibition (IC50) in series [1] is above 20 µM.

Consider `O=C(CCCCCc1cccc(O)c1)N1CCOC1=O`, for which 8.64 µM corresponded to half-maximal inhibition in series [1] (IC50).

Turning to `O=C(CCCCCc1ccc(Cl)cc1)N1CCOC1=O`, half-maximal inhibition in series [1] (IC50) was put at 4.6 µM.

`O=C(CCCCCc1cccc(C(F)(F)F)c1)N1CCOC1=O` returned a concentration for half-maximal inhibition (IC50) in [1] of 0.058 µM.

Turning to `O=C(CCCCCc1ccc(O)c(Cl)c1)N1CCOC1=O`, the concentration for half-maximal inhibition (IC50) in series [1] is above 20 µM.

The molecule `O=C(CCCCCc1ccc(Br)cc1)N1CCOC1=O` registered an IC50 in [1] of 8.51 µM.

In [1], `COc1cccc(CCCCCC(=O)N2CCOC2=O)c1` displayed a concentration for half-maximal inhibition (IC50) of 16.3 µM.

In series [1], `NC(=O)c1cccc(CCCCCC(=O)N2CCOC2=O)c1` yielded an IC50 above 20 µM.

`O=C(CCCCCc1ccc(CO)cc1)N1CCOC1=O` returned an IC50 in [1] of 0.19 µM.

Regarding `CCC(CC)Oc1ccc(C(=O)N2CCOC2=O)cc1`, the 50% inhibitory concentration (IC50) in [1] is 0.48 µM.

`O=C(CCCCCc1ccc(F)c(Cl)c1)N1CCOC1=O`: the concentration for half-maximal inhibition (IC50) in [1] is 0.026 µM.

The molecule `O=C1OCCN1C(=O)c1ccc(OC2CCOCC2)cc1` gave an IC50 in series [1] of 0.33 µM.

The molecule `NC(=O)c1ccc(CCCCCC(=O)N2CCOC2=O)cc1` came in with a half-inhibitory concentration (IC50) in series [1] above 20 µM.

For the molecule `O=C(CCCCCc1ccc(O)c(F)c1)N1CCOC1=O`, half-maximal inhibition in series [1] (IC50) was put at 0.16 µM.

`Cc1ccc(Oc2ccc(C(=O)N3CCOC3=O)cc2)cc1` displayed an IC50 in series [1] of 6.4 µM.

In series [1], `O=C(CCCCCc1cccc(I)c1)N1CCOC1=O` had an IC50 of 3.12 µM.

B1: N-acylethanolamine-hydrolyzing acid amidase (Rattus norvegicus), Q5KTC7 (protein)
chain: T1 sequence (Q5KTC7 whole entry)
Regarding B1, the Km worked out at 1280 µM in [7] and 1670 µM in series [8]. Besides, the Vmax in series [9] amounted to 2790 nmol/min/mg; in series [10], 9900 nmol/min/mg.
